These results are taken from ChEMBL document CHEMBL1122458, “beta-Carbolines as benzodiazepine receptor ligands. 1. Synthesis and benzodiazepine receptor interaction of esters of beta-carboline-3-carboxylic acid” (J Med Chem, 1983).

Experiment [1] concerns the target GABA-A receptor; anion channel. Kind of experiment: Concentration that inhibits specific [3H]flunitrazepam binding to benzodiazepine receptor in bovine brain. The method, boiled down: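 Bovine cortex (frozen, -20 °C) homogenized in 50 mM Tris-HCl pH 7.4, spun 48000g 10 min, pellet resuspended; incubated 45 min with 0.2 nM [3H]flunitrazepam (final) and displacers. Rapid filtration over GF-B filters, three ice-cold washes, scintillation counting. Nonspecific binding with 10 µM diazepam. IC50 by log probit analysis, four to six concentrations, each in triplicate.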

Experiment [2] deals with GABA-A receptor; anion channel (Mus musculus) (UniProt Q8BHJ7+P26048+Q8QZW7+P50571+Q9R0Y8+P22723+A2AMW3+P62812+Q9JLF1+P26049+P22933+Q9D6F4+P63080+P27681+P16305). Nature of the experiment: In vivo inhibition of specific [3H]flunitrazepam binding in mouse brain 10 minute after iv administration of 15 uM/Kg. The class given is organism-based. The method, boiled down:
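Mouse brain ex vivo: specific [3H]flunitrazepam binding measured 10 min after iv dosing at 15 µmol/kg; reported as percent inhibition of specific binding, mean ± SEM of four determinations.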

In experiment [1], `CCOC(=O)c1cc2c(cn1)[nH]c1ccccc12` showed an IC50 of 1.4 nM. In experiment [2], the inhibition came out at 61.7%.

Consider `COC(=O)C1Cc2c([nH]c3ccccc23)CN1` (stereo unspecified), for which the IC50 in experiment [1] stood at 250 nM. Moreover, the inhibition in experiment [2] stood at 6.1%.

For the molecule `CCCCOC(=O)C1Cc2c([nH]c3ccccc23)CN1` (stereo unspecified), the IC50 in experiment [1] is 4800 nM.

Regarding `CCCOC(=O)C1Cc2c([nH]c3ccccc23)CN1` (stereo unspecified), in experiment [1], the IC50 was determined as 4400 nM.

With `CCCCOC(=O)c1cc2c(cn1)[nH]c1ccccc12`, the IC50 in experiment [1] was determined as 29 nM. In addition, the inhibition in experiment [2] is 54.9%.

In the case of `O=C(O)c1cc2c3ccccc3nc-2c[nH]1`, the IC50 in experiment [1] amounted to 7200 nM.

As for `N#CCCOC(=O)c1cc2c3ccccc3nc-2c[nH]1`, the IC50 in experiment [1] was determined as 27 nM. The molecule further displayed an inhibition in experiment [2] of 44.4%.

Take `O=C(OCc1cccnc1)c1cc2c3ccccc3nc-2c[nH]1`: the IC50 in experiment [1] was 34 nM. The same molecule had an inhibition in experiment [2] of 49.4%.

`O=C(OCc1ccccc1)c1cc2c3ccccc3nc-2c[nH]1` had an IC50 in experiment [1] of 21 nM. In experiment [2], this molecule displayed an inhibition of 38.4%.

In experiment [1], `CCOC(=O)C1Cc2c([nH]c3ccccc23)CN1` (stereo unspecified) showed a half-maximal inhibitory concentration (IC50) of 6000 nM.

Regarding `COCCOC(=O)c1cc2c3ccccc3nc-2c[nH]1`, the IC50 in experiment [1] amounted to 145 nM. Moreover, the inhibition in experiment [2] was found to be 34.6%.

Consider `O=C(OCc1ccccc1)C1Cc2c([nH]c3ccccc23)CN1` (stereo unspecified), for which, in experiment [1], the half-inhibitory concentration (IC50) was 2700 nM.

In experiment [1], `CCCOC(=O)c1cc2c(cn1)[nH]c1ccccc12` gave an IC50 of 4.6 nM. The inhibition in experiment [2] was determined as 62.7%.

`O=C(OCCCl)c1cc2c3ccccc3nc-2c[nH]1`: in experiment [1], the IC50 was found to be 22 nM. Moreover, in experiment [2], the inhibition was determined as 89%.

Take `O=C(O)C1Cc2c([nH]c3ccccc23)CN1` (stereo unspecified): in experiment [1], the IC50 came to 22000 nM.

Take `[2H]C([2H])([2H])OC(=O)c1cc2c(cn1)[nH]c1ccccc12`: in experiment [1], the IC50 stood at 5.3 nM.

With `COC(=O)c1cc2c(cn1)[nH]c1ccccc12` [BETA-CCM], the half-maximal inhibitory concentration (IC50) in experiment [1] came out at 2.5 nM. The same molecule had an inhibition in experiment [2] of 51.2%.

Molecule `CN(C)CCOC(=O)c1cc2c3ccccc3nc-2c[nH]1` gave an IC50 in experiment [1] of 330 nM. This molecule gave an inhibition in experiment [2] of 13.4%.

In experiment [1], `O=C(OCCF)c1cc2c3ccccc3nc-2c[nH]1` registered an IC50 of 27 nM. Also, the inhibition in experiment [2] was 55.3%.
